We go through seven compounds from publication PMC10348038 (Journal of Enzyme Inhibition and Medicinal Chemistry, 2023).

Assay [1] has as its target PD-1/PD-L1 interaction (Homo sapiens, UniProt Q9NZQ7). In words: HTRF PD1/PD-L1 binding assay. The note with it: IC50 against the PD-1/PD-L1 interaction.
In assay [2] the test system is A549. In words: CCK-8 cell viability assay, A549. It counts as cell-based. Particulars: Homo sapiens, A549, 60 h, read-out: IC50 A549. The essentials:
(§1)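 Cells grown in DMEM or RPMI-1640 with 10% FBS and 1% penicillin-streptomycin at 37 °C, 5% CO2. Seeded in 96-well plates at densities suited to each line's growth rate and settled 8 h, then exposed 60 h to test compound at 0, 1, 2, 4, 8, 16 and 32 μM from 10 mM DMSO stocks. […] CCK-8 added for 0.5–1 h, OD read at 450 nm, viability normalised to control; mean ± SEM, n = 3.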
(In general: Formazan colour is commonly taken as a measure of viable cells.)

Assay [3] has as its system MCF-7. As to the kind of experiment: CCK-8 cell viability assay, MCF-7. The class given is cell-based. Particulars: Homo sapiens, MCF7, 60 h, read-out: IC50 MCF-7. An outline of the steps:
as §1

For assay [4], the system named is MDA-MB-231 cells. As to the kind of experiment: CCK-8 cell viability assay, MDA-MB-231. The class given is cell-based. The note with it: Homo sapiens, MDA-MB-231, 60 h, read-out: IC50 MDA-MB-231. The essentials: as §1
Assay [5] deals with HCC827. As to the kind of experiment: CCK-8 cell viability assay, HCC827. Particulars: Homo sapiens, HCC827, 60 h, read-out: IC50 HCC827. It counts as cell-based. The essentials: as §1
The subject of assay [6] is MRC-5 cells. As to the kind of experiment: CCK-8 cell viability assay, normal MRC-5 cells. The class given is cell-based. The note with it: for IC50: Homo sapiens, MRC5, 60 h, read-out: IC50 MRC-5. An outline of the steps: as §1
For assay [7], the system named is MDA-MB-231 cells. In words: Flow cytometry apoptosis analysis. It counts as cell-based. Particulars: 48 h. Background: Flow cytometry measures light scatter and fluorescence of single cells or particles in a stream.
For assay [8], the system named is MDA-MB-231 cells. As to the kind of experiment: Colony formation assay. It counts as cell-based. The note with it: for Clone formation, result in words: positive controls, BMS-202 at 1 µM. The essentials:
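MDA-MB-231 seeded at 500 cells/well in 6-well plates, in triplicate. […] Medium renewed every three days. At two weeks: PBS washes, 15 min fixation in 4% paraformaldehyde, 1% crystal violet stain. Colonies of more than 500 cells counted by image analysis; mean ± SEM, n = 3.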

The target of assay [9] is PD-L1 (Homo sapiens, UniProt Q9NZQ7). As to the kind of experiment: Western blot of PD-L1 protein expression in MDA-MB-231 cells. The class given is cell-based. The note with it: MDA-MB-231, 48 h, 1, 2 and 4 μM. The essentials:
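MDA-MB-231 cells treated 48 h with test compound at 1, 2 and 4 μM, BMS202 as positive control; in a further arm, 4 μM with or without GSK-3β inhibitor (40 nM) for 48 h. Lysates separated by SDS-PAGE, transferred to PVDF, blocked 2 h in 5% BSA/TBST, probed overnight at 4 °C with anti-PD-L1 (1:1000). Mean ± SEM, n = 3.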
On the technique in general: A western blot detects proteins with antibodies after separation by electrophoresis.

Assay [10] has as its system p-AKT1 (Ser473). In words: Western blot of AKT phosphorylation in MDA-MB-231 cells. It counts as cell-based. The note with it: 4 μM, 48 h, MDA-MB-231, Western blot. The essentials: (§2)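 MDA-MB-231 cells exposed to test compound at 1, 2 and 4 μM for 48 h. Lysates run on SDS-PAGE and transferred to PVDF. Membranes blocked 2 h in 5% BSA/TBST, then probed overnight at 4 °C with antibodies to AKT, p-AKT, mTOR and p-mTOR (1:1000). Mean ± SEM, n = 3.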

Assay [11] has as its system MDA-MB-231 tumour. In words: MDA-MB-231 tumour-bearing nude mouse model. The class given is in vivo, BALB/c nude mice. Particulars: intraperitoneal, every 2 days, nine administrations, nude mice. The essentials:
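Female BALB/c nude mice. MDA-MB-231 cells (within 10 passages) in PBS:Matrigel 1:1 at 3 × 10^7 cells/mL, 100 μL injected subcutaneously into the axilla. From about 200 mm3, test compound given intraperitoneally every 2 days in normal saline with 30% PEG400; cyclophosphamide as comparator. Tumour volume by callipers as length × width² × 0.5. Study ended when control tumours reached 1500 mm3. Tumours excised and weighed; inhibition rate from treated versus control tumour weight.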

The subject of assay [12] is MDA-MB-231 cells. In words: Wound healing assay. The class given is cell-based.
Assay [13] has as its system PD-L1 mRNA. As to the kind of experiment: qPCR of PD-L1 mRNA in MDA-MB-231 cells. The note with it: MDA-MB-231, 48 h. It counts as cell-based.
Assay [14] relates to p-mTOR. As to the kind of experiment: Western blot of mTOR phosphorylation in MDA-MB-231 cells. The class given is cell-based. Particulars: 4 μM, 48 h, MDA-MB-231, Western blot. The essentials:
as §2

A value given as a limit tells only on which side of the number the result lay.

PD-1/PD-L1 interaction, sequence (Q9NZQ7 19-238 limits assumed): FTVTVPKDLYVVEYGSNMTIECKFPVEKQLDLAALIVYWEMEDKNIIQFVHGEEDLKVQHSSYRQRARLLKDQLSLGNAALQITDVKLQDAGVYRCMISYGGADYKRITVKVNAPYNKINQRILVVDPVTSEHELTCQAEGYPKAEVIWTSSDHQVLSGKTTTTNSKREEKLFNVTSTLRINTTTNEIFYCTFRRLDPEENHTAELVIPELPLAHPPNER
PD-L1, sequence (Q9NZQ7 19-290): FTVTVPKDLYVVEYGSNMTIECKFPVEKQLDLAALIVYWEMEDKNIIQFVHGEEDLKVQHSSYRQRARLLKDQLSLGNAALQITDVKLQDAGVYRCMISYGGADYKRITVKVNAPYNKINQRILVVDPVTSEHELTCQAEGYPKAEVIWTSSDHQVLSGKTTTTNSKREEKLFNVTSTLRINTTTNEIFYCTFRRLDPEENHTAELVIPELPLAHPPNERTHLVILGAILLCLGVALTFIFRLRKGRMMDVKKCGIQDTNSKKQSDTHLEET

In general, IC50 refers to the concentration at which inhibition is half-maximal. For the compound `N#Cc1cccc(COc2cc(OCc3cccc(-c4cc(F)ccc4F)c3F)ccc2CNCCO)c1` [7b-2, 3-[2-[(2-Hydroxy-ethylamino)-methyl]-5-(2,2',5'-trifluoro-biphenyl-3-ylmethoxy)-phenoxymethyl]-benzonitrile], in assay [1], the 50% inhibitory concentration (IC50) is < 1 µM.
As to `COc1c(COc2ccc(CN[C@H](CO)C(=O)O)c(OCc3cncc(C#N)c3)c2)cccc1-c1ccccc1F` [13h-1, N-[2–(5-Cyano-pyridin-3-ylmethoxy)-4-(2'-fluoro-2-methoxy-biphenyl-3-ylmethoxy)-benzyl]-D-serine], the IC50 in [2] was found to be 7.27 ± 0.71 µM; in assay [3], 4.81 ± 0.45 µM; in assay [4] it was 4.67 ± 0.79 µM; in assay [5] it was 6.16 ± 0.76 µM; in assay [6], 9.31 ± 0.16 µM.
With `CC(=O)O[C@H]1C(=O)[C@@]2(C)[C@H]([C@H](OC(=O)c3ccccc3)[C@]3(O)C[C@H](OC(=O)[C@H](O)[C@@H](NC(=O)c4ccccc4)c4ccccc4)C(C)=C1C3(C)C)[C@]1(OC(C)=O)CO[C@@H]1C[C@@H]2O` [paclitaxel, reference compound], the Tumour cell apoptosis result in assay [7] (1 μM) was “approximately 60%”. The “Clone formation, result in words” value in assay [8] was “Few colonies can be observed”.
With `Cc1c(COc2ccc(CNCCN)c(OCc3ccccc3)c2)cccc1-c1ccccc1F` [12j-4, N^1-[2-Benzyloxy-4-(2'-fluoro-2-methyl-biphenyl-3-ylmethoxy)-benzyl]-ethane-1,2-diamine], the IC50 in assay [2] came to 7.79 ± 0.69 µM; in [3], 4.71 ± 0.44 µM; in [4], 2.68 ± 0.27 µM; in [5], 3.24 ± 0.09 µM; in assay [6], 10.3 ± 0.12 µM. Also, the “PD-L1 protein expression, result in words” value in assay [9] is listed as “down-regulated”. The “Inhibition rate of AKT type I phosphorylated form expression” value in [10] is reported as 90%. In addition, the Apoptotic ratio result in [7] (4 μM) was “exceeded 40.42%”. In addition, the Tumour inhibition rate was 39.04% in assay [11] (10 mg/kg) and 62.54% in assay [11] (20 mg/kg). Also, the “IC50 against MRC-5 cells relative to IC50 against MDA-MB-231 cells” value in [6] (selectivity normal vs cancer cells) was 3.83 fold. In assay [12] (Homo sapiens, MDA-MB-231, read-out: Migration inhibition rate), the inhibition at 1 µM turned out to be 50%. The “MDA-MB-231 cells' proliferation rate (clone formation)” value in assay [8] (1 µM, treated 24 h, colonies after two weeks) amounted to 40%. Besides, the “PD-L1 mRNA, result in words” value in assay [13] is “decreased”. The “Inhibition rate of phosphorylated mTOR expression” value in assay [14] came out at 40%.
As for `COc1nc(OCc2cccc(-c3ccccc3)c2C)ccc1CNCCNC(C)=O` [BMS-202, reference compound], in [12] (MDA-MB-231, positive control), the “Migration inhibition, result in words” value was “can hardly inhibit the cancer cells’ migration”. Moreover, the “Clone formation, result in words” value in assay [8] was “scarce inhibition activity”.
Take `N#Cc1cncc(COc2cc(OCc3cccc(-c4cc(F)ccc4F)c3F)ccc2CNCCO)c1` [7b-4, 5-[2-[(2-Hydroxy-ethylamino)-methyl]-5-(2,2',5'-trifluoro-biphenyl-3-ylmethoxy)-phenoxymethyl]-nicotinonitrile]: the IC50 in [1] is < 1 µM.
Take `COc1c(COc2cc(OCc3cccc(C#N)c3)c(CNCCO)cc2Cl)cccc1-c1ccccc1F` [13h-3, 3-{4-Chloro-5–(2'-fluoro-2-methoxy-biphenyl-3-ylmethoxy)-2-[(2-hydroxy-ethylamino)-methyl]-phenoxymethyl}-benzonitrile]: the half-inhibitory concentration (IC50) came out at 13.5 ± 0.86 µM in assay [2]; 5.52 ± 0.57 µM in assay [3]; 4.96 ± 0.82 µM in assay [4]; 5.65 ± 0.56 µM in [5]; 11.1 ± 0.2 µM in [6].
